# The source made the active and inactive calls. The calls are words filed in the database; no cut-off is given here.
# Key:
# [1] = test system: Trypanosoma brucei brucei; test: Antitrypanocidal activity against bloodstream forms of Trypanosoma brucei brucei Lister 427 after 6 hrs by time-kill assay; format: functional, organism-based
# Mus musculus [2] = test: Toxicity in ICR mouse assessed as fatality at 100 mg/kg, ip; format: organism-based; set-up: dose 100 mg/kg, route intraperitoneal; conditions: in vivo
# Summary of the method: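 Maximum tolerated dose study in mice at 10, 30 and 100 mg/kg, scoring clinical signs and fatality.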
# Mus musculus [3] = test: Toxicity in ICR mouse assessed as transient clinical signs at 30 mg/kg, ip; format: organism-based; set-up: dose 30 mg/kg, route intraperitoneal; conditions: in vivo
# Mus musculus [4] = test: Toxicity in ICR mouse assessed as clinical signs at 10 mg/kg, ip; format: organism-based; set-up: dose 10 mg/kg, route intraperitoneal; conditions: in vivo
# [5] = test system: Trypanosoma brucei brucei; test: Antitrypanocidal activity against Trypanosoma brucei brucei Lister 427 infected in ICR mouse assessed as reduction in parasitemia at 30 mg/kg, ip qd administered 24 hrs post infection for 4 consecutive days; format: functional, organism-based; set-up: dose 30 mg/kg
SMILES,Activity [1],further results
N#Cc1c(-c2cccc(C=O)c2)[nH]c2nc(N)nc(N)c12,inactive,
Nc1nc2[nH]c(-c3ccc(CCCN4CCOCC4)cc3)c(-c3ccccc3)c2c(=O)[nH]1,inactive,
Nc1nc(N2CCSCC2)c2cc[nH]c2n1,inactive,
Nc1nc(N)c(C(C[N+](=O)[O-])c2ccc(F)cc2)c(NC2CCCCC2)n1 (stereo unspecified),inactive,
Nc1nc(N)c(C(C[N+](=O)[O-])c2ccccc2)c(=O)[nH]1 (stereo unspecified),inactive,
COc1nc(N)nc2[nH]cc(C#N)c12,inactive,
CC(C)COc1nc(N)nc(N)c1C(C[N+](=O)[O-])c1ccc(F)cc1 (stereo unspecified),inactive,
N#Cc1c[nH]c2nc(N)nc(N)c12,inactive,
Nc1nc2[nH]c(-c3ccccc3)c(-c3ccccc3)c2c(=O)[nH]1,inactive,
Nc1nc(N)c(C(C[N+](=O)[O-])c2ccc(F)cc2)c(=O)[nH]1 (stereo unspecified),inactive,
Nc1nc(N)c(C(C[N+](=O)[O-])c2ccccc2)c(N)n1 (stereo unspecified),inactive,
Nc1nc2[nH]c(-c3ccc(F)cc3)c(-c3ccccc3)c2c(=O)[nH]1,inactive,
Nc1nc2[nH]cc(CCc3ccccc3)c2c(=O)[nH]1,inactive,
Nc1nc(N)c(C(CCc2ccccc2)C[N+](=O)[O-])c(=O)[nH]1 (stereo unspecified),inactive,
Cc1ccc(C(C[N+](=O)[O-])c2c(N)nc(N)[nH]c2=O)cc1 (stereo unspecified),inactive,
Nc1nc(N)c2c(-c3ccccc3)c(-c3ccccc3)[nH]c2n1,inactive,
Cc1ccc(C(C[N+](=O)[O-])c2c(N)nc(N)nc2N)cc1 (stereo unspecified),inactive,
Nc1nc(N)c(C(CCc2ccccc2)C[N+](=O)[O-])c(N)n1 (stereo unspecified),inactive,
N#Cc1c[nH]c2nc(N)nc(N3CCSCC3)c12,inactive,
Nc1nc(N)c(C(C[N+](=O)[O-])c2ccc(F)cc2)c(N)n1 (stereo unspecified),inactive,
CC(C)Oc1nc(N)nc(N)c1C(C[N+](=O)[O-])c1ccc(F)cc1 (stereo unspecified),inactive,
Nc1nc(N)c2c(-c3ccccc3)c(-c3ccc(F)cc3)[nH]c2n1,inactive,Activity (Mus musculus [2]): Toxic; Activity (Mus musculus [3]): Toxic; Activity (Mus musculus [4]): Non-toxic; Activity [5]: Active

# — ChEMBL document CHEMBL3351984, “Structure-based design and synthesis of antiparasitic pyrrolopyrimidines targeting pteridine reductase 1” (J Med Chem, 2014)
